In ChEMBL document CHEMBL5303300, “EUbOPEN Chemogenomics Library - Multiplex” (2023):
“And” between values parts separate entries of the source, which are not always exact repeats. Equal entries are not always repeated.

System: HEK-293T
Assay: Multiplex assay against HEK293T
Assay type: toxicity, cell-based
Conditions: human, number of replicates 2
Procedure, shortened: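 Hoechst33342, BioTracker Green Microtubule Cytoskeleton Dye, MitoTracker Red and Annexin V Alexa Fluor 680 were added to live cells at seeding, and imaging on a CQ1 microscope at 37°C and 5% CO2 followed compound addition. Gating by CellPathfinder machine learning separated cells into Hoechst high-intensity objects or normal cells, then normal cells into healthy, pyknosed or fragmented nuclei, then pyknosed cells into mitotic or apoptotic. Per cents of healthy-nucleus cells are reported for the tubulin, mitochondrial-mass and membrane-permeability phenotypes.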

[1] = 12 h, 1 µM, compound concentration 1 uM
[2] = 12 h, 10 µM, compound concentration 10 uM
[3] = 24 h, 1 µM, compound concentration 1 uM
[4] = 24 h, 10 µM, compound concentration 10 uM
[5] = 48 h, 1 µM, compound concentration 1 uM
[6] = 48 h, 10 µM, compound concentration 10 uM

## CN(C)C/C=C/C(=O)Nc1ccc(C(=O)Nc2cccc(Nc3ncc(Cl)c(-c4c[nH]c5ccccc45)n3)c2)cc1
[1]
  Population Apoptotic (%): 42% and 60%
  Population Fragmented Nuclei (%): 2% and 4%
  Population Healthy Nuclei (%): 51% and 52%
  Population Hoechst High Intensity Objects (%): 23% and 21%
  Population Membrane Permeable-Phenotype (%): 9% and 14%
  Population Mitochondria Different-Phenotype (%): 37% and 41%
  Population Mitotic Cells (%): 57% and 40%
  Population Normal (%): 76% and 78%
  Population Pyknosed Nuclei (%): 46% and 43%
  Population Tubulin-Different-Phenotype (%): 89% and 83%
  Total Cell Count: 442 and 379
[2]
  Population Apoptotic (%): 52% and 73%
  Population Fragmented Nuclei (%): 3% and 2%
  Population Healthy Nuclei (%): 61% and 57%
  Population Hoechst High Intensity Objects (%): 17% and 19%
  Population Membrane Permeable-Phenotype (%): 10% and 5%
  Population Mitochondria Different-Phenotype (%): 26% and 31%
  Population Mitotic Cells (%): 47% and 26%
  Population Normal (%): 82% and 80%
  Population Pyknosed Nuclei (%): 35% and 40%
  Population Tubulin-Different-Phenotype (%): 91% and 95%
  Total Cell Count: 459 and 452
[3]
  Population Apoptotic (%): 61% and 75%
  Population Fragmented Nuclei (%): 4% and 5%
  Population Healthy Nuclei (%): 43% and 50%
  Population Hoechst High Intensity Objects (%): 24% and 23%
  Population Membrane Permeable-Phenotype (%): 10% and 5%
  Population Mitochondria Different-Phenotype (%): 44% and 45%
  Population Mitotic Cells (%): 38% and 24%
  Population Normal (%): 75% and 76%
  Population Pyknosed Nuclei (%): 51% and 43%
  Population Tubulin-Different-Phenotype (%): 84% and 77%
  Total Cell Count: 394 and 349
[4]
  Population Apoptotic (%): 67% and 83%
  Population Fragmented Nuclei (%): 6% and 4%
  Population Healthy Nuclei (%): 49% and 46%
  Population Hoechst High Intensity Objects (%): 19% and 20%
  Population Membrane Permeable-Phenotype (%): 9% and 3%
  Population Mitochondria Different-Phenotype (%): 22% and 35%
  Population Mitotic Cells (%): 32% and 16%
  Population Normal (%): 80% and 79%
  Population Pyknosed Nuclei (%): 43% and 48%
  Population Tubulin-Different-Phenotype (%): 87% and 94%
  Total Cell Count: 472 and 454
[5]
  Population Apoptotic (%): 79% and 73%
  Population Fragmented Nuclei (%): 8% and 7%
  Population Healthy Nuclei (%): 49% and 42%
  Population Hoechst High Intensity Objects (%): 20% and 22%
  Population Membrane Permeable-Phenotype (%): 3% and 7%
  Population Mitochondria Different-Phenotype (%): 43% and 55%
  Population Mitotic Cells (%): 20% and 26%
  Population Normal (%): 79% and 77%
  Population Pyknosed Nuclei (%): 42% and 49%
  Population Tubulin-Different-Phenotype (%): 63% and 74%
  Total Cell Count: 354 and 385
[6]
  Population Apoptotic (%): 79% and 85%
  Population Fragmented Nuclei (%): 8% and 7%
  Population Healthy Nuclei (%): 36% and 31%
  Population Hoechst High Intensity Objects (%): 21% and 19%
  Population Membrane Permeable-Phenotype (%): 7% and 3%
  Population Mitochondria Different-Phenotype (%): 33% and 41%
  Population Mitotic Cells (%): 20% and 14%
  Population Normal (%): 78% and 80%
  Population Pyknosed Nuclei (%): 54% and 60%
  Population Tubulin-Different-Phenotype (%): 82% and 97%
  Total Cell Count: 449 and 445
